Source: ChEMBL document CHEMBL3414528, “Novel naftopidil-related derivatives and their biological effects as alpha1-adrenoceptors antagonists and antiproliferative agents” (Eur J Med Chem, 2015)

What was measured:
[1] = target: T1, Alpha-1A adrenergic receptor (Rattus norvegicus, UniProt P43140); test: Antagonist activity at Sprague-Dawley rat prostatic vas deferens adrenergic alpha-1A receptor after 20 mins; details: read-out: pA2 (converted)
T1 sequence (P43140 whole entry): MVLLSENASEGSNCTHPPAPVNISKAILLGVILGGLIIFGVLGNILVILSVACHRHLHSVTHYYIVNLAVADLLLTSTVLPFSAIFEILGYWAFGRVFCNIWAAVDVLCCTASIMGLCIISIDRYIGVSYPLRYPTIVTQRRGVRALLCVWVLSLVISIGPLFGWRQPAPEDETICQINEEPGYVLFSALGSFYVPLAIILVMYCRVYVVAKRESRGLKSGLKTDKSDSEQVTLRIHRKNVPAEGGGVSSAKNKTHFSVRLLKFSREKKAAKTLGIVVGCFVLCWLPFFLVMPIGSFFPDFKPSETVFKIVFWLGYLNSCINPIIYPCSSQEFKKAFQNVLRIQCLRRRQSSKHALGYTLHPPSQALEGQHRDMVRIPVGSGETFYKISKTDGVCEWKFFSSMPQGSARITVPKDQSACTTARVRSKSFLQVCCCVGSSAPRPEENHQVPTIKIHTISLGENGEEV
In short: (§1)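 Isolated rat tissues (prostatic vas deferens, spleen, thoracic aorta) contracted with cumulative norepinephrine; concentration-response curves recorded in presence of increasing antagonist concentrations, antagonism read as rightward curve shift. Mean ± SEM of five to eight separate experiments.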

[2] = target: T2, Alpha-1B adrenergic receptor (Rattus norvegicus, UniProt P15823); test: Antagonist activity at Sprague-Dawley rat spleen adrenergic alpha-1B receptor after 20 mins; details: read-out: pA2 (converted); in short: as §1
T2 sequence (P15823 whole entry): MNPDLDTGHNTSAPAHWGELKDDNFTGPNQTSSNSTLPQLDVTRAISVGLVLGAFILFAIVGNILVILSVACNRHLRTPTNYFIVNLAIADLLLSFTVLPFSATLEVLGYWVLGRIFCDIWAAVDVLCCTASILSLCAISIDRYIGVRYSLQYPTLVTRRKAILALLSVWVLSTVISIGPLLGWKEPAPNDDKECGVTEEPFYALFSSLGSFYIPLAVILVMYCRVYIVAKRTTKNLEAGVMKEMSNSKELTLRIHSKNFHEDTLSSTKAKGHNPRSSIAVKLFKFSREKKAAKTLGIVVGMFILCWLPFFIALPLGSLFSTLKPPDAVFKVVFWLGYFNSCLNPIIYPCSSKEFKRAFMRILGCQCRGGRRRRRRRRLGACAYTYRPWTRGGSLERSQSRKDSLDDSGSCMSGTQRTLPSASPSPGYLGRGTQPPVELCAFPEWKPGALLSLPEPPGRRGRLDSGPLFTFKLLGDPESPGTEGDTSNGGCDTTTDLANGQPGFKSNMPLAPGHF

[3] = target: T3, Alpha-1D adrenergic receptor (Rattus norvegicus, UniProt P23944); test: Antagonist activity at Sprague-Dawley rat thoracic aorta adrenergic alpha-1D receptor after 20 mins; details: read-out: pA2 (converted); in short: as §1
T3 sequence (P23944 whole entry): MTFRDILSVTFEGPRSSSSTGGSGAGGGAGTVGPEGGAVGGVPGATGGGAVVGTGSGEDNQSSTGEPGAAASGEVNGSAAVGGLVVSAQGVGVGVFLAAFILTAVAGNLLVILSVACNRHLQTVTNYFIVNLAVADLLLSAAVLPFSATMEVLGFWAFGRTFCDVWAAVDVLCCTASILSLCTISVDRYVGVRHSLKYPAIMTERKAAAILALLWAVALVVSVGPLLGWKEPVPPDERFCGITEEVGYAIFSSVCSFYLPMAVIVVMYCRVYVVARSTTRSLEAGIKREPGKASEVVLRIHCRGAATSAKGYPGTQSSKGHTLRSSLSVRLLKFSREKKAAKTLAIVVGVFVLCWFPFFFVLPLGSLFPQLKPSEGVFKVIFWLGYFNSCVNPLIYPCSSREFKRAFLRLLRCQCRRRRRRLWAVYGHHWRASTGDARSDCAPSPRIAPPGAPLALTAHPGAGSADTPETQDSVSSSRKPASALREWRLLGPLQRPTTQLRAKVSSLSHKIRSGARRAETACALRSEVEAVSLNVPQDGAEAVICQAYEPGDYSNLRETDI

Rattus norvegicus [4] = organism: Rattus norvegicus; test: Selectivity ratio for Sprague-Dawley rat thoracic aorta adrenergic alpha-1D receptor to Sprague-Dawley rat spleen adrenergic alpha-1B receptor; type: tissue-based
Rattus norvegicus [5] = organism: Rattus norvegicus; test: Selectivity ratio for Sprague-Dawley rat prostatic vas deferens adrenergic alpha-1A receptor to Sprague-Dawley rat spleen adrenergic alpha-1B receptor
Rattus norvegicus [6] = organism: Rattus norvegicus; test: Selectivity ratio for Sprague-Dawley rat thoracic aorta adrenergic alpha-1D receptor to Sprague-Dawley rat prostatic vas deferens adrenergic alpha-1A receptor
[7] = Cytotoxicity against human PC3 cells after 48 hrs by WST-8 assay; type: functional, cell-based; details: PC-3, 48 h
DU-145 [8] = test: Cytotoxicity against human DU145 cells after 48 hrs by WST-8 assay; type: functional, cell-based; details: DU-145, 48 h
LNCaP = test: Cytotoxicity against human LNCAP cells after 48 hrs by WST-8 assay; type: functional, cell-based
[9] = Cytotoxicity against human PC3 cells; type: functional, cell-based; details: PC-3
DU-145 [10] = test: Cytotoxicity against human DU145 cells; type: functional, cell-based

Kb [1] [nM]	Kb [2] [nM]	Kb [3] [nM]	SMILES	Ratio (Rattus norvegicus [4])	Ratio (Rattus norvegicus [5])	Ratio (Rattus norvegicus [6])	IC50 [7] [nM]	IC50 (DU-145 [8]) [nM]	IC50 (LNCaP) [nM]	IC50 [9] [nM]	IC50 (DU-145 [10]) [nM]
7.94	513	5.25	COc1ccccc1N1CCN(CCCNC(=O)Cc2c[nH]c3ccccc23)CC1	97.7	64.6	1.5					
12.6	95.5	5.13	COc1ccccc1N1CCN(CCCNC(=O)CCCc2c[nH]c3ccccc23)CC1	18.6	7.6	2.5	> 100000	> 100000	52300		
195	219	34.7	COc1ccccc1N1CCN(CCCNC(=O)CCc2c[nH]c3ccccc23)CC1	6.3	1.1	5.6					
52.5	166	5.5	COc1ccccc1N1CCN(CCCNC(=O)c2cn(C)c3ccccc23)CC1	30.2	3.2	9.6					
26.3	123	11.7	COc1ccccc1N1CCN(CCCNC(=O)c2ccc3[nH]ccc3c2)CC1	10.5	4.7	2.2					
47.9	257	19.5	COc1ccccc1N1CCN(CCCNC(=O)c2cc3cc(Cl)ccc3[nH]2)CC1	13.2	5.4	2.5	36900	47000	28400		
55	155	26.9	COc1ccccc1N1CCN(CCCNC(=O)c2cc3cc(O)ccc3[nH]2)CC1	5.6	2.8	2					

Continued, compound first:

SMILES	Kb [1] [nM]	Kb [2] [nM]	Kb [3] [nM]	Ratio (Rattus norvegicus [4])	Ratio (Rattus norvegicus [5])	Ratio (Rattus norvegicus [6])	IC50 [7] [nM]	IC50 (DU-145 [8]) [nM]	IC50 (LNCaP) [nM]	IC50 [9] [nM]	IC50 (DU-145 [10]) [nM]
COc1ccccc1N1CCN(CCCNC(=O)c2cc3cccc([N+](=O)[O-])c3[nH]2)CC1	58.9	646	28.2	22.9	11	2.1					
COc1ccc2[nH]c(C(=O)NCCCN3CCN(c4ccccc4OC)CC3)cc2c1	77.6	1450	58.9	24.5	18.6	1.3					
COc1cc2nc(N3CCN(C(=O)C4COc5ccccc5O4)CC3)nc(N)c2cc1OC (stereo not drawn) [DOXAZOSIN]							> 50000				
COc1cc2nc(N3CCN(C(=O)C4CCCO4)CC3)nc(N)c2cc1OC (stereo not drawn) [TERAZOSIN]		2.57	1.48								
COc1ccccc1N1CCN(CCCNC(=O)c2cc3ccc(Br)cc3[nH]2)CC1	69.2	209	15.1	13.8	3	4.6	31200	39300	26700		
COc1ccccc1N1CCN(CC(O)COc2cccc3ccccc23)CC1 (stereo not drawn) [NAFTOPIDIL]	33.1	178	11.7	15.1	5.4	2.8	> 50000	> 50000	> 50000	33200	22200
